ChEMBL document CHEMBL4257556, “Novel 1,3,4-thiadiazole-chalcone hybrids containing catechol moiety: synthesis, antioxidant activity, cytotoxicity and DNA interaction studies” (Medchemcomm, 2018)
pIC50: −log10 of the molar value. Calls of active or inactive are those of the source. No cut-off for these calls is given here.

What was measured:
Calf thymus DNA [1] = assay: Binding affinity to calf thymus DNA at 10 to 40 uM after 90 mins by UV/visible spectrophotometric analysis; type: nucleic-acid assay; details: Bos taurus
Outline: (§1)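 CT-DNA stock in 10 mM Tris-HCl pH 7.9 (A260/A280 1.89–2.01; concentration from ε260 6600 M–1 cm–1). Compound (10, 20 or 40 μM) plus CT-DNA (95 μM) in 40 mM bicarbonate pH 8.4, 37 °C 90 min; spectra 200–800 nm. Hyper/hypochromism at 259 nm from bound versus summed free compound and DNA extinction; triplicate.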

HeLa [2] = assay: Upregulation of miR-206 expression in human HeLa cells at 10 uM after 24 hrs by RT-qPCR method; type: functional, cell-based
HeLa [3] = assay: Antioxidant activity in human HeLa cells assessed as decrease in reactive oxygen species at 10 uM after 24 hrs by dichlorofluorescein dye-based flow cytometric method; type: functional, cell-based
Outline: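 HeLa cells pretreated 24 h with 10 μM compound, washed, loaded with 30 μM DCFH-DA in PBS 45 min at 37 °C. One portion read directly (endogenous ROS); other portion exposed to 10 mM H2O2 30 min at 37 °C. DCF green fluorescence by flow cytometry, 20 000 events per sample; mean ± SD of two independent experiments.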

A549 = assay: Cytotoxicity against human A549 cells assessed as decrease in cell survival after 72 hrs by MTT assay; type: functional, cell-based; details: A549, 72 h
Outline: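 HeLa (2000/well), A549 and MRC-5 (5000/well) seeded 20 h before treatment; HL-60 (7000/well) 2 h before. Five concentrations (6.25–100 μM or 3.125–50 μM) from 5 mM DMSO stocks, final DMSO ≤1%, 72 h; survival by MTT. Cisplatin positive control; three independent experiments in triplicate.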

Calf thymus DNA [4] = assay: Binding affinity to calf thymus DNA assessed as hyperchromism at 10 uM after 90 mins by UV/visible spectrophotometric analysis; type: nucleic-acid assay; details: Bos taurus; outline: as §1
Calf thymus DNA [5] = assay: Binding affinity to calf thymus DNA assessed as hyperchromism at 20 uM after 90 mins by UV/visible spectrophotometric analysis; type: nucleic-acid assay; details: Bos taurus; outline: as §1
HeLa [6] = assay: Downregulation of miR-133b expression in human HeLa cells at 10 uM after 24 hrs by RT-qPCR method; type: functional, cell-based
HeLa [7] = assay: Cell cycle arrest in human HeLa cells assessed as decrease in cell levels at G1 phase at IC50 after 24 hrs by propidium iodide staining-based flow cytometric method; type: functional
Outline: (§2)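 HeLa cells treated 24 h at IC50 or 2×IC50 (from 72 h assay), fixed in 70% ethanol, stored at –20 °C ≥1 week, RNase A 30 min 37 °C, propidium iodide stained; flow cytometry, 10 000 gated events. Mean ± SD of three independent experiments; one-way ANOVA with Dunnett's post-test, p < 0.05.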

Calf thymus DNA [8] = assay: Binding affinity to calf thymus DNA after 90 mins by spectroscopic titration method; type: nucleic-acid assay; details: Bos taurus
Outline: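 Compound fixed at 40 μM titrated with CT-DNA (2.2–13 × 10–5 M) in 40 mM bicarbonate pH 8.4 after 90 min at 37 °C; absorbance at 259 nm per DNA level. Kb from slope/intercept ratio of [DNA]/(εa–εf) versus [DNA] plot; triplicate assays.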

Calf thymus DNA [9] = assay: Displacement of Hoechst 33258 from calf thymus DNA assessed as quenching constant by fluorescence spectrophotometric analysis; type: nucleic-acid assay; details: Bos taurus
Outline: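 CT-DNA 100 μM (per phosphate) in 40 mM bicarbonate pH 8.4 pretreated 20 min with Hoechst 33258 (28 μM final), then compound added stepwise. Excitation 350 nm, emission 390–550 nm, read at 444 nm, 10 nm slits; H–DNA as control. Quenching constant K by Stern–Volmer, I0/I versus r = [compound]/[DNA]; triplicate.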

DNA = assay: Reversal of Fe2+-induced Escherichia coli pUC19 DNA cleavage at 1:1 compound to Fe2+ mole ratio after 90 mins by agarose gel electrophoresis method; type: functional
Outline: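 Compound (4 μL of 2 mM) preincubated with FeSO4 (1 or 2 μL of 8 mM; compound:Fe 1:1 or 1:2) in bicarbonate buffer 60 min at 37 °C, then pUC19 added for another 90 min; products resolved on 1% agarose gel, ethidium bromide stained.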

HeLa [10] = assay: Cell cycle arrest in human HeLa cells assessed as accumulation at sub-G1 phase at IC50 and 2 times IC50 after 24 hrs by propidium iodide staining-based flow cytometric method; type: functional; outline: as §2
HeLa [11] = assay: Downregulation of miR-21 expression in human HeLa cells at 10 uM after 24 hrs by RT-qPCR method; type: functional, cell-based

Activity (Calf thymus DNA [1]): Active
Activity (Calf thymus DNA [4]): -13.7%
Activity (Calf thymus DNA [5]): -7.36%
Kb (Calf thymus DNA [8]): 0.74 ×10³ /M
K (Calf thymus DNA [9]): 2.95
Structure (SMILES): Cc1cccc(C(=O)/C=C/c2ccc(C(=O)Nc3nnc(-c4ccc(O)c(O)c4)s3)cc2)c1
Activity (HeLa [2]): Active
Activity (HeLa [3]): Active
pIC50 (A549): 4.55
Activity (HeLa [6]): Active
Activity (HeLa [7]): Active
Activity (DNA): Active
Activity (HeLa [10]): Active
Activity (HeLa [11]): inactive
